A short description of data set [1]: Plasma pharmacokinetics in mice. The format is in vivo. The note with it: BALB/c mouse, IV. An outline of the steps:
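Balb/c mice received a single IV or oral-gavage dose, with low-dose isoflurane restraint for gavage. Each mouse gave one time point: 3 mice per point, 10 time points. Blood was taken by cardiac puncture under deep isoflurane anaesthesia, and plasma was assayed for parent compound by validated LC-MS/MS.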

Data set [2] is described as follows: Microsomal stability.
Data set [3] can be described thus: Plasma stability, mouse plasma.
The conditions of data set [4]: IV doses 30–60 mg/kg, within 5 min, Male CD1 mice; cited from earlier work.

The source of these data is paper PMC6051889 (ACS chemical neuroscience, 2018).

A value given as a limit tells only on which side of the number the result lay.

Broadly, the share remaining is what is left of the initial amount, in per cent. Read a low share remaining as a greater loss.

Take `CC(C)C[C@H](NC(=O)[C@H](Cc1ccccc1)NC(=O)CNC(=O)CNC(=O)[C@@H](N)Cc1ccc(O)cc1)C(=O)O` [Compound 1, Leu-enkephalin]: the “time until completely consumed in plasma” value in data set [1] was at most 5 min. In addition, in data set [2] (in the absence of NADPH), the microsomal degradation entry is reported as “slowly degraded”. Also, the material metabolized in data set [2] (mouse, rat and human NADPH-charged microsomes, 2 h, 0.50 μM) is given as 38–50%. In data set [3], this molecule had a fraction remaining at 4 h, 50 μM above 90%.

Regarding [D-Pen^2,D-Pen^5]-enkephalin [DPDPE], in data set [4], the “in vivo antinociceptive activity (hotplate)” value is on record as “demonstrated in vivo antinociceptive activity”.
